Measurements from ChEMBL document CHEMBL4689842, “EUbOPEN Chemogenomics Library wave 1” (2021).
“And” between values parts separate entries of the source, which are not always exact repeats. Identical values can stand only once.

System: Fibroblast
Assay: Multiplex assay against human fibroblast
Type: toxicity, cell-based
Procedure, shortened: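 Live cells were stained at seeding with Hoechst33342, BioTracker Green Microtubule Cytoskeleton Dye, MitoTracker Red and Annexin V Alexa Fluor 680. Following compound addition, they were imaged on a CQ1 microscope at 37°C and 5% CO2 and gated by CellPathfinder machine learning into Hoechst high-intensity objects or normal cells, with normal cells split into healthy, pyknosed or fragmented nuclei and pyknosed cells into mitotic or apoptotic. Tubulin, mitochondrial-mass and membrane-permeability phenotypes are per cents of healthy-nucleus cells.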

[1] = 12 h, 1 µM, compound concentration 1 uM, replicate 1
[2] = 12 h, 1 µM, compound concentration 1 uM, replicate 2
[3] = 12 h, 10 µM, compound concentration 10 uM, replicate 1
[4] = 12 h, 10 µM, compound concentration 10 uM, replicate 2
[5] = 24 h, 1 µM, compound concentration 1 uM, replicate 1
[6] = 24 h, 1 µM, compound concentration 1 uM, replicate 2
[7] = 24 h, 10 µM, compound concentration 10 uM, replicate 1
[8] = 24 h, 10 µM, compound concentration 10 uM, replicate 2
[9] = 48 h, 1 µM, compound concentration 1 uM, replicate 1
[10] = 48 h, 1 µM, compound concentration 1 uM, replicate 2
[11] = 48 h, 10 µM, compound concentration 10 uM, replicate 1
[12] = 48 h, 10 µM, compound concentration 10 uM, replicate 2

Cc1nc(-c2cn3c(n2)-c2ccc(-c4cnn(C(C)(C)C(N)=O)c4)cc2OCC3)n(C(C)C)n1 [TASELISIB]
Population Apoptotic (%) [1]: 85%
Population Fragmented Nuclei (%) [1]: 29%
Population Healthy Nuclei (%) [1]: 53%
Population Hoechst High Intensity Objects (%) [1]: 12%
Population Membrane Permeable-Phenotype (%) [1]: 7%
Population Mitochondria Different-Phenotype (%) [1]: 6%
Population Mitotic Cells (%) [1]: 14%
Population Normal (%) [1]: 87%
Population Pyknosed Nuclei (%) [1]: 17%
Population Tubulin-Different-Phenotype (%) [1]: 16%
Total Cell Count [1]: 221
Population Apoptotic (%) [2]: 100%
Population Fragmented Nuclei (%) [2]: 61%
Population Healthy Nuclei (%) [2]: 33%
Population Hoechst High Intensity Objects (%) [2]: 30%
Population Membrane Permeable-Phenotype (%) [2]: 15%
Population Mitochondria Different-Phenotype (%) [2]: 10%
Population Mitotic Cells (%) [2]: 0%
Population Normal (%) [2]: 69%
Population Pyknosed Nuclei (%) [2]: 5%
Population Tubulin-Different-Phenotype (%) [2]: 60%
Total Cell Count [2]: 86
Population Apoptotic (%) [3]: 71%
Population Fragmented Nuclei (%) [3]: 25%
Population Healthy Nuclei (%) [3]: 65%
Population Hoechst High Intensity Objects (%) [3]: 11%
Population Membrane Permeable-Phenotype (%) [3]: 7%
Population Mitochondria Different-Phenotype (%) [3]: 2%
Population Mitotic Cells (%) [3]: 28%
Population Normal (%) [3]: 88%
Total Cell Count [3]: 188
Population Apoptotic (%) [4]: 33%
Population Fragmented Nuclei (%) [4]: 47%
Population Healthy Nuclei (%) [4]: 43%
Population Hoechst High Intensity Objects (%) [4]: 30%
Population Membrane Permeable-Phenotype (%) [4]: 13%
Population Mitochondria Different-Phenotype (%) [4]: 13%
Population Mitotic Cells (%) [4]: 66%
Population Normal (%) [4]: 69%
Population Pyknosed Nuclei (%) [4]: 8%
Population Tubulin-Different-Phenotype (%) [4]: 0%
Total Cell Count [4]: 99
Population Apoptotic (%) [5]: 78%
Population Fragmented Nuclei (%) [5]: 32%
Population Healthy Nuclei (%) [5]: 51%
Population Hoechst High Intensity Objects (%) [5]: 14%
Population Membrane Permeable-Phenotype (%) [5]: 5%
Population Mitochondria Different-Phenotype (%) [5]: 7%
Population Mitotic Cells (%) [5]: 21%
Population Normal (%) [5]: 85%
Population Pyknosed Nuclei (%) [5]: 16%
Population Tubulin-Different-Phenotype (%) [5]: 18%
Total Cell Count [5]: 238
Population Apoptotic (%) [6]: 60%
Population Fragmented Nuclei (%) [6]: 62%
Population Healthy Nuclei (%) [6]: 30%
Population Hoechst High Intensity Objects (%) [6]: 27%
Population Membrane Permeable-Phenotype (%) [6]: 14%
Population Mitochondria Different-Phenotype (%) [6]: 0%
Population Mitotic Cells (%) [6]: 40%
Population Normal (%) [6]: 72%
Population Pyknosed Nuclei (%) [6]: 7%
Population Tubulin-Different-Phenotype (%) [6]: 47%
Total Cell Count [6]: 97
Population Apoptotic (%) [7]: 73%
Population Fragmented Nuclei (%) [7]: 23%
Population Healthy Nuclei (%) [7]: 67%
Population Hoechst High Intensity Objects (%) [7]: 13%
Population Membrane Permeable-Phenotype (%) [7]: 6%
Population Mitochondria Different-Phenotype (%) [7]: 2%
Population Mitotic Cells (%) [7]: 26%
Population Normal (%) [7]: 86%
Population Tubulin-Different-Phenotype (%) [7]: 1%
Total Cell Count [7]: 188
Population Apoptotic (%) [8]: 42%
Population Fragmented Nuclei (%) [8]: 38%
Population Healthy Nuclei (%) [8]: 51%
Population Hoechst High Intensity Objects (%) [8]: 22%
Population Membrane Permeable-Phenotype (%) [8]: 10%
Population Mitochondria Different-Phenotype (%) [8]: 15%
Population Mitotic Cells (%) [8]: 57%
Population Normal (%) [8]: 77%
Population Pyknosed Nuclei (%) [8]: 9%
Population Tubulin-Different-Phenotype (%) [8]: 5%
Total Cell Count [8]: 99

Cc1sc2c(c1C)C(c1ccc(Cl)cc1)=N[C@@H](CC(=O)OC(C)(C)C)c1nnc(C)n1-2
Population Apoptotic (%) [3]: 71% and 88%
Population Fragmented Nuclei (%) [3]: 38% and 43%
Population Healthy Nuclei (%) [3]: 48% and 40%
Population Hoechst High Intensity Objects (%) [3]: 13% and 14%
Population Membrane Permeable-Phenotype (%) [3]: 7% and 4%
Population Mitochondria Different-Phenotype (%) [3]: 0%
Population Mitotic Cells (%) [3]: 28% and 12%
Population Normal (%) [3]: 86% and 85%
Population Pyknosed Nuclei (%) [3]: 13% and 16%
Population Tubulin-Different-Phenotype (%) [3]: 4% and 0%
Total Cell Count [3]: 368 and 183
Population Apoptotic (%) [4]: 66%
Population Fragmented Nuclei (%) [4]: 55% and 63%
Population Healthy Nuclei (%) [4]: 39% and 31%
Population Hoechst High Intensity Objects (%) [4]: 24% and 25%
Population Membrane Permeable-Phenotype (%) [4]: 10% and 0%
Population Mitotic Cells (%) [4]: 33%
Population Normal (%) [4]: 75%
Population Pyknosed Nuclei (%) [4]: 6% and 4%
Total Cell Count [4]: 132 and 92
Population Apoptotic (%) [7]: 73%
Population Fragmented Nuclei (%) [7]: 36% and 29%
Population Healthy Nuclei (%) [7]: 47% and 59%
Population Hoechst High Intensity Objects (%) [7]: 12% and 16%
Population Membrane Permeable-Phenotype (%) [7]: 7%
Population Mitochondria Different-Phenotype (%) [7]: 6%
Population Mitotic Cells (%) [7]: 26%
Population Normal (%) [7]: 87% and 83%
Population Pyknosed Nuclei (%) [7]: 16% and 11%
Population Tubulin-Different-Phenotype (%) [7]: 2% and 1%
Total Cell Count [7]: 183 and 320
Population Apoptotic (%) [8]: 71% and 66%
Population Fragmented Nuclei (%) [8]: 56% and 42%
Population Healthy Nuclei (%) [8]: 31% and 49%
Population Hoechst High Intensity Objects (%) [8]: 28% and 21%
Population Mitochondria Different-Phenotype (%) [8]: 11% and 14%
Population Mitotic Cells (%) [8]: 28% and 33%
Population Normal (%) [8]: 71% and 78%
Population Pyknosed Nuclei (%) [8]: 12% and 8%
Population Tubulin-Different-Phenotype (%) [8]: 11%
Total Cell Count [8]: 81 and 91

CN1CCC[C@@H]1CCO[C@](C)(c1ccccc1)c1ccc(Cl)cc1.O=C(O)/C=C/C(=O)O [CLEMASTINE FUMARATE]
Population Apoptotic (%) [1]: 61%
Population Fragmented Nuclei (%) [1]: 35%
Population Healthy Nuclei (%) [1]: 39%
Population Hoechst High Intensity Objects (%) [1]: 20%
Population Membrane Permeable-Phenotype (%) [1]: 13%
Population Mitochondria Different-Phenotype (%) [1]: 10%
Population Mitotic Cells (%) [1]: 38%
Population Normal (%) [1]: 79%
Population Pyknosed Nuclei (%) [1]: 24%
Population Tubulin-Different-Phenotype (%) [1]: 37%
Total Cell Count [1]: 92
Population Apoptotic (%) [2]: 50%
Population Fragmented Nuclei (%) [2]: 15%
Population Healthy Nuclei (%) [2]: 76%
Population Hoechst High Intensity Objects (%) [2]: 1%
Population Membrane Permeable-Phenotype (%) [2]: 3%
Population Mitochondria Different-Phenotype (%) [2]: 6%
Population Mitotic Cells (%) [2]: 50%
Population Normal (%) [2]: 98%
Population Pyknosed Nuclei (%) [2]: 7%
Population Tubulin-Different-Phenotype (%) [2]: 3%
Total Cell Count [2]: 78
Population Apoptotic (%) [3]: 69%
Population Fragmented Nuclei (%) [3]: 26%
Population Healthy Nuclei (%) [3]: 43%
Population Hoechst High Intensity Objects (%) [3]: 10%
Population Membrane Permeable-Phenotype (%) [3]: 11%
Population Mitochondria Different-Phenotype (%) [3]: 49%
Population Mitotic Cells (%) [3]: 30%
Population Normal (%) [3]: 90%
Population Pyknosed Nuclei (%) [3]: 29%
Population Tubulin-Different-Phenotype (%) [3]: 77%
Total Cell Count [3]: 160
Population Apoptotic (%) [4]: 85%
Population Fragmented Nuclei (%) [4]: 19%
Population Healthy Nuclei (%) [4]: 41%
Population Hoechst High Intensity Objects (%) [4]: 21%
Population Membrane Permeable-Phenotype (%) [4]: 6%
Population Mitochondria Different-Phenotype (%) [4]: 86%
Population Mitotic Cells (%) [4]: 14%
Population Normal (%) [4]: 78%
Population Pyknosed Nuclei (%) [4]: 38%
Population Tubulin-Different-Phenotype (%) [4]: 40%
Total Cell Count [4]: 46
Population Apoptotic (%) [5]: 63%
Population Fragmented Nuclei (%) [5]: 36%
Population Healthy Nuclei (%) [5]: 50%
Population Hoechst High Intensity Objects (%) [5]: 32%
Population Membrane Permeable-Phenotype (%) [5]: 20%
Population Mitochondria Different-Phenotype (%) [5]: 17%
Population Mitotic Cells (%) [5]: 36%
Population Normal (%) [5]: 67%
Population Pyknosed Nuclei (%) [5]: 13%
Population Tubulin-Different-Phenotype (%) [5]: 60%
Total Cell Count [5]: 118
Population Apoptotic (%) [6]: 18%
Population Fragmented Nuclei (%) [6]: 14%
Population Healthy Nuclei (%) [6]: 70%
Population Hoechst High Intensity Objects (%) [6]: 0%
Population Membrane Permeable-Phenotype (%) [6]: 5%
Population Mitochondria Different-Phenotype (%) [6]: 13%
Population Mitotic Cells (%) [6]: 81%
Population Normal (%) [6]: 99%
Population Pyknosed Nuclei (%) [6]: 15%
Population Tubulin-Different-Phenotype (%) [6]: 6%
Total Cell Count [6]: 107
Population Apoptotic (%) [7]: 78%
Population Fragmented Nuclei (%) [7]: 34%
Population Healthy Nuclei (%) [7]: 48%
Population Hoechst High Intensity Objects (%) [7]: 16%
Population Membrane Permeable-Phenotype (%) [7]: 9%
Population Mitochondria Different-Phenotype (%) [7]: 76%
Population Mitotic Cells (%) [7]: 21%
Population Normal (%) [7]: 83%
Population Pyknosed Nuclei (%) [7]: 17%
Population Tubulin-Different-Phenotype (%) [7]: 85%
Total Cell Count [7]: 190
Population Apoptotic (%) [8]: 76%
Population Fragmented Nuclei (%) [8]: 21%
Population Healthy Nuclei (%) [8]: 36%
Population Hoechst High Intensity Objects (%) [8]: 12%
Population Membrane Permeable-Phenotype (%) [8]: 26%
Population Mitochondria Different-Phenotype (%) [8]: 86%
Population Mitotic Cells (%) [8]: 23%
Population Normal (%) [8]: 87%
Population Pyknosed Nuclei (%) [8]: 41%
Population Tubulin-Different-Phenotype (%) [8]: 26%
Total Cell Count [8]: 47
Population Apoptotic (%) [9]: 50%
Population Fragmented Nuclei (%) [9]: 46%
Population Healthy Nuclei (%) [9]: 45%
Population Hoechst High Intensity Objects (%) [9]: 27%
Population Membrane Permeable-Phenotype (%) [9]: 24%
Population Mitochondria Different-Phenotype (%) [9]: 2%
Population Mitotic Cells (%) [9]: 50%
Population Normal (%) [9]: 72%
Population Pyknosed Nuclei (%) [9]: 8%
Population Tubulin-Different-Phenotype (%) [9]: 42%
Total Cell Count [9]: 136
Population Apoptotic (%) [10]: 0%
Population Fragmented Nuclei (%) [10]: 48%
Population Healthy Nuclei (%) [10]: 51%
Population Hoechst High Intensity Objects (%) [10]: 16%
Population Membrane Permeable-Phenotype (%) [10]: 11%
Population Mitochondria Different-Phenotype (%) [10]: 14%
Population Mitotic Cells (%) [10]: 0%
Population Normal (%) [10]: 83%
Population Pyknosed Nuclei (%) [10]: 0%
Population Tubulin-Different-Phenotype (%) [10]: 50%
Total Cell Count [10]: 97
Population Apoptotic (%) [11]: 78%
Population Fragmented Nuclei (%) [11]: 38%
Population Healthy Nuclei (%) [11]: 45%
Population Hoechst High Intensity Objects (%) [11]: 24%
Population Membrane Permeable-Phenotype (%) [11]: 8%
Population Mitochondria Different-Phenotype (%) [11]: 72%
Population Mitotic Cells (%) [11]: 21%
Population Normal (%) [11]: 75%
Population Pyknosed Nuclei (%) [11]: 15%
Population Tubulin-Different-Phenotype (%) [11]: 83%
Total Cell Count [11]: 197
Population Apoptotic (%) [12]: 75%
Population Fragmented Nuclei (%) [12]: 47%
Population Healthy Nuclei (%) [12]: 50%
Population Membrane Permeable-Phenotype (%) [12]: 3%
Population Mitochondria Different-Phenotype (%) [12]: 60%
Population Mitotic Cells (%) [12]: 25%
Population Pyknosed Nuclei (%) [12]: 2%
Population Tubulin-Different-Phenotype (%) [12]: 97%
Total Cell Count [12]: 258
